Tests used:
Salmonella enterica = experiment: Antibacterial activity against Salmonella enterica ATCC 8387 assessed as reduction in bacterial growth incubated for 16 to 20 hrs by CLSI-based broth microdilution method; format: functional; conditions: time 16-20 hrs
Summary of the method: (§1)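 Broth microdilution following CLSI, in cation-adjusted Mueller-Hinton broth. Inoculum from a 4-6 h culture (~10^8 CFU/mL), diluted to ~10^6 CFU/mL. Water stocks were serially diluted in MHB (256 to 0.5 µg/mL) and mixed 1:1 with the inoculum. Plates ran 16-20 h at 37 °C. MIC was read visually. Each concentration was tested in duplicate, and the experiment was repeated at least twice.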

Enterococcus faecalis = experiment: Antibacterial activity against Enterococcus faecalis ATCC 29212 assessed as reduction in bacterial growth incubated 16 to 20 hrs by CLSI-based broth microdilution method; format: functional; conditions: time 16-20 hrs; summary of the method: as §1
[1] = Solubility of the compound in water at room temperature; format: physicochemical; conditions: buffer
Escherichia coli = experiment: Antibacterial activity against Escherichia coli ATCC 25922 assessed as reduction in bacterial growth incubated 16 to 20 hrs by CLSI-based broth microdilution method; format: functional; conditions: time 16-20 hrs; summary of the method: as §1
Staphylococcus aureus = experiment: Antibacterial activity against Staphylococcus aureus ATCC 29213 assessed as reduction in bacterial growth incubated for 16 to 20 hrs by CLSI-based broth microdilution method; format: functional; conditions: time 16-20 hrs; summary of the method: as §1

Structure (SMILES) | MIC (Salmonella enterica) [µg/mL] | MIC (Enterococcus faecalis) [µg/mL] | solubility [1] | MIC (Escherichia coli) [µg/mL] | MIC (Staphylococcus aureus) [µg/mL]
CCCCCCCN(C[C@H]1CN(c2ccc(N3CCOCC3)c(F)c2)C(=O)O1)C(=O)[C@@H](N)CCCN=C(N)N.Cl.Cl.Cl | > 128 | 128 | Soluble | 128 | 64
CCCCCCCCN(C[C@H]1CN(c2ccc(N3CCOCC3)c(F)c2)C(=O)O1)C(=O)[C@@H](N)CCCCN.Cl.Cl | 128 | 64 | Soluble | 128 | 32
CCCC[N+](C)(C)CC(=O)NC[C@H]1CN(c2ccc(N3CCOCC3)c(F)c2)C(=O)O1.[Cl-] | > 128 | > 128 | Soluble | > 128 | > 128
CCCCCCCN(C[C@H]1CN(c2ccc(N3CCOCC3)c(F)c2)C(=O)O1)C(=O)[C@@H](N)CCCCN.Cl.Cl | > 128 | 128 | Soluble | > 128 | 128
